Measurements of several laboratories.
Each line is one published result; the experiments were not run side by side.
Target: Serine/threonine-protein kinase pim-2 (PIM2, Homo sapiens, UniProt Q9P1W9)

| SMILES | observed | action | technique | tested at | endpoint | value |
| --- | --- | --- | --- | --- | --- | --- |
| N#Cc1ccc(NC(=O)Nc2ccccc2)cc1 | cell-free assay | – | competition with immobilised ligand | 25 µM | remaining binding | 100% |
| COc1ccc2oc(-c3ccc4nc(N)oc4c3)c/c(=N\c3ccccc3NC(=O)CCN)c2c1 | binding | – | – | 1 µM | remaining binding | 103% |
| C1=C/COCc2cc(ccc2OCCN2CCCC2)Nc2nccc(n2)-c2cccc(c2)COC/1 | binding | – | – | 0.1 µM | remaining binding | 100% |
| C#Cc1cc(-c2cc(Nc3nc(N[C@@H](C)c4ccc(F)cn4)ncc3Cl)n[nH]2)ccc1C=O | enzyme activity | inhibitor | – | 0.2 µM | inhibition | 2.74% |
| CC#CC(=O)N1CCC[C@H]1c1nc(-c2ccc(C(=O)Nc3ccccn3)cc2)c2c(N)nccn12 | enzyme activity | inhibitor | – | 1 µM | inhibition | 0% |
| C#Cc1cnc(Nc2ccnc(CO)c2)nc1Nc1ccccc1S(C)(=O)=NC#N (stereo not shown) | cell-free assay | – | – | 1 µM | remaining signal | 100% |
| CN1CCN(C(=O)c2ccc(NC(=O)Nc3ccc(N(C)c4ccnc(Nc5ccc(CS(C)(=O)=O)cc5)n4)cc3)cc2)CC1 | binding | – | – | 1 µM | remaining binding | 100% |
| CCCCC(=O)Nc1ccc(-c2ccc3ncn(CCC)c(=O)c3c2)cn1 | binding | – | competition with immobilised ligand | 0.5 µM | remaining binding | 100% |
| C=CC(=O)N1CCC[C@@H](n2nc(-c3ccc(Oc4ccccc4)cc3)c3c(N)ncnc32)C1 | enzyme activity | inhibitor | – | 1 µM | inhibition | 3% |
| Cc1ccc(NC(=O)c2ccnc(C(F)(F)F)c2)cc1-c1cc(OCCO)nc(N2CCOCC2)c1 | binding | – | – | 1 µM | remaining binding | 82% |
